In ChEMBL document CHEMBL2146381, “Structure-activity relationship (SAR) study of ethyl 2-amino-6-(3,5-dimethoxyphenyl)-4-(2-ethoxy-2-oxoethyl)-4H-chromene-3-carboxylate (CXL017) and the potential of the lead against multidrug resistance in cancer treatment” (J Med Chem, 2012):

Tests used:
CCRF-CEM [1] = experiment: Cytotoxicity against human CCRF-CEM cells assessed as cell viability after 48 hrs by celltiter-blue assay; type: functional, cell-based
Procedure, shortened: (§1)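 Tumour cell growth inhibition was measured in vitro, following the lab's established procedure. IC50 values are the mean of at least two independent experiments, each run in triplicate.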

CCRF-CEM [2] = experiment: Ratio of IC50 for human CCRF-CEM/VM-1-5 cells IC50 for human CCRF-CEM cells; type: functional
Procedure, shortened: (§2)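 Each resistant subline and its matched parental line were tested in the same growth-inhibition assay, with IC50 taken as the mean of at least two independent experiments in triplicate. The MDR/parental IC50 ratio is reported as relative sensitivity: above 1 means resistance, below 1 means collateral sensitivity. Parental lines came from different sources for each resistant pair.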

CCRF-CEM [3] = experiment: Ratio of IC50 for human CCRF-CEM/C2 cells IC50 for human CCRF-CEM cells; type: functional; procedure, shortened: as §2
K562 [4] = experiment: Ratio of IC50 for human K562/HHT300 cells to IC50 for human K562 cells; type: functional; procedure, shortened: as §2
HL-60 [5] = experiment: Ratio of IC50 for doxorubicin-resistant human HL60 cells to IC50 for human HL60 cells; type: functional; procedure, shortened: as §2
HL-60 [6] = experiment: Ratio of IC50 for human HL60/ADR cells to IC50 for human HL60 cells; type: functional; procedure, shortened: as §2
K562 [7] = experiment: Cytotoxicity against human K562 cells assessed as cell viability after 48 hrs by celltiter-blue assay; type: functional, cell-based; conditions: K562, 48 h; procedure, shortened: as §1
HL-60 [8] = experiment: Ratio of IC50 for human HL60/MX2 cells to IC50 for human HL60 cells; type: functional; procedure, shortened: as §2
K562 [9] = experiment: Ratio of IC50 for doxorubicin-resistant human K562 cells to IC50 for human K562 cells; type: functional; procedure, shortened: as §2
HL-60 [10] = experiment: Cytotoxicity against human HL60 cells assessed as cell viability after 48 hrs by celltiter-blue assay; type: functional, cell-based; conditions: HL-60, 48 h; procedure, shortened: as §1
CCRF-CEM [11] = experiment: Ratio of IC50 for human CCRF-CEM/VLB100 cells IC50 for human CCRF-CEM cells; type: functional; procedure, shortened: as §2
HL-60 [12] = experiment: Ratio of IC50 for daunorubicin-resistant human HL60 cells to IC50 for human HL60 cells; type: functional; procedure, shortened: as §2

**Q.** How did the IC50 (CCRF-CEM [1]) turn out when `CN(C)CC[C@H](CSc1ccccc1)Nc1ccc(S(=O)(=O)NC(=O)c2ccc(N3CCN(Cc4ccccc4-c4ccc(Cl)cc4)CC3)cc2)cc1[N+](=O)[O-]` [ABT 737] was run?
**A.** 740 nM

**Q.** What about the “Ratio IC50” value (CCRF-CEM [2]) of the same compound?
**A.** 2.2

**Q.** And the “Ratio IC50” value (CCRF-CEM [3])?
**A.** 0.2

**Q.** And the “Ratio IC50” value (K562 [4])?
**A.** 2.3

**Q.** What about the “Ratio IC50” value (HL-60 [5]) of the same compound?
**A.** 19.7

**Q.** And the “Ratio IC50” value (HL-60 [6])?
**A.** 4.5

**Q.** And the IC50 (K562 [7])?
**A.** 34700 nM

**Q.** What about the “Ratio IC50” value (HL-60 [8]) of the same compound?
**A.** 1.5

**Q.** What about the “Ratio IC50” value (K562 [9]) of the same compound?
**A.** 2.7

**Q.** And the IC50 (HL-60 [10])?
**A.** 760 nM

**Q.** And the “Ratio IC50” value (CCRF-CEM [11])?
**A.** 0.3

**Q.** And the “Ratio IC50” value (HL-60 [12])?
**A.** 4.9

**Q.** With `C#CCOC(=O)CC1C(C(=O)OCC#C)=C(N)Oc2ccc(-c3ccc(N)cc3)cc21` (racemic) as the compound, how does the IC50 (CCRF-CEM [1]) read?
**A.** 1470 nM

**Q.** What about the “Ratio IC50” value (CCRF-CEM [2]) of the same compound?
**A.** 0.42

**Q.** What about the “Ratio IC50” value (CCRF-CEM [3]) of the same compound?
**A.** 0.54

**Q.** What about the “Ratio IC50” value (K562 [4]) of the same compound?
**A.** 1.1

**Q.** And the “Ratio IC50” value (HL-60 [5])?
**A.** 0.6

**Q.** What about the “Ratio IC50” value (HL-60 [6]) of the same compound?
**A.** 0.26

**Q.** And the IC50 (K562 [7])?
**A.** 2360 nM

**Q.** And the “Ratio IC50” value (HL-60 [8])?
**A.** 1

**Q.** And the “Ratio IC50” value (K562 [9])?
**A.** 1.08

**Q.** And the IC50 (HL-60 [10])?
**A.** 610 nM

**Q.** And the “Ratio IC50” value (CCRF-CEM [11])?
**A.** 0.93

**Q.** What about the “Ratio IC50” value (HL-60 [12]) of the same compound?
**A.** 0.27

**Q.** With `COc1cc([C@@H]2c3cc4c(cc3[C@@H](O[C@@H]3O[C@@H]5CO[C@@H](C)O[C@H]5[C@H](O)[C@H]3O)[C@H]3COC(=O)[C@H]23)OCO4)cc(OC)c1O` [ETOPOSIDE] as the compound, how does the IC50 (CCRF-CEM [1]) read?
**A.** 240 nM

**Q.** What about the “Ratio IC50” value (CCRF-CEM [2]) of the same compound?
**A.** >50

**Q.** And the “Ratio IC50” value (CCRF-CEM [3])?
**A.** 2.5

**Q.** And the “Ratio IC50” value (K562 [4])?
**A.** >1000

**Q.** What about the “Ratio IC50” value (HL-60 [5]) of the same compound?
**A.** >200

**Q.** What about the “Ratio IC50” value (HL-60 [6]) of the same compound?
**A.** >10

**Q.** And the IC50 (K562 [7])?
**A.** 2300 nM

**Q.** What about the “Ratio IC50” value (HL-60 [8]) of the same compound?
**A.** 9

**Q.** What about the “Ratio IC50” value (K562 [9]) of the same compound?
**A.** >15

**Q.** And the IC50 (HL-60 [10])?
**A.** 110 nM

**Q.** What about the “Ratio IC50” value (CCRF-CEM [11]) of the same compound?
**A.** 8.6

**Q.** And the “Ratio IC50” value (HL-60 [12])?
**A.** >50

**Q.** `CC(C)(C)c1ccc(NC(=S)N/N=C2\C(=O)Nc3ccccc32)cc1` was tested. Which IC50 (CCRF-CEM [1]) did it give?
**A.** 7050 nM

**Q.** What about the “Ratio IC50” value (CCRF-CEM [2]) of the same compound?
**A.** 2.1

**Q.** And the “Ratio IC50” value (CCRF-CEM [3])?
**A.** 0.58

**Q.** And the “Ratio IC50” value (K562 [4])?
**A.** 0.43

**Q.** What about the “Ratio IC50” value (HL-60 [5]) of the same compound?
**A.** 1

**Q.** And the “Ratio IC50” value (HL-60 [6])?
**A.** 0.47

**Q.** What about the IC50 (K562 [7]) of the same compound?
**A.** 26900 nM

**Q.** What about the “Ratio IC50” value (HL-60 [8]) of the same compound?
**A.** 0.86

**Q.** And the “Ratio IC50” value (K562 [9])?
**A.** 0.47

**Q.** And the IC50 (HL-60 [10])?
**A.** 6800 nM

**Q.** What about the “Ratio IC50” value (CCRF-CEM [11]) of the same compound?
**A.** 0.66

**Q.** And the “Ratio IC50” value (HL-60 [12])?
**A.** 0.64

**Q.** `C/C=C(/C)C(=O)O[C@H]1C(C)=C2[C@H]([C@@H]1OC(=O)CCCCCCC)[C@@](C)(OC(C)=O)C[C@H](OC(=O)CCC)[C@@]1(O)[C@H]2OC(=O)[C@@]1(C)O` [THAPSIGARGIN] was tested. Which IC50 (CCRF-CEM [1]) did it give?
**A.** 270 nM

**Q.** What about the “Ratio IC50” value (CCRF-CEM [2]) of the same compound?
**A.** 1

**Q.** What about the “Ratio IC50” value (CCRF-CEM [3]) of the same compound?
**A.** 1.45

**Q.** What about the “Ratio IC50” value (K562 [4]) of the same compound?
**A.** >10

**Q.** What about the “Ratio IC50” value (HL-60 [5]) of the same compound?
**A.** >50

**Q.** And the “Ratio IC50” value (HL-60 [6])?
**A.** 1

**Q.** And the IC50 (K562 [7])?
**A.** 170 nM

**Q.** And the “Ratio IC50” value (HL-60 [8])?
**A.** 0.02

**Q.** And the “Ratio IC50” value (K562 [9])?
**A.** 4.2

**Q.** And the IC50 (HL-60 [10])?
**A.** 7 nM

**Q.** And the “Ratio IC50” value (CCRF-CEM [11])?
**A.** 7.7

**Q.** And the “Ratio IC50” value (HL-60 [12])?
**A.** >50

**Q.** `O=C1c2c(O)ccc(O)c2C(=O)c2c(NCCNCCO)ccc(NCCNCCO)c21` [MITOXANTRONE] was tested. Which IC50 (CCRF-CEM [1]) did it give?
**A.** 36 nM

**Q.** And the “Ratio IC50” value (CCRF-CEM [2])?
**A.** >30

**Q.** What about the “Ratio IC50” value (CCRF-CEM [3]) of the same compound?
**A.** 3

**Q.** What about the “Ratio IC50” value (K562 [4]) of the same compound?
**A.** >10

**Q.** What about the “Ratio IC50” value (HL-60 [5]) of the same compound?
**A.** >20

**Q.** And the “Ratio IC50” value (HL-60 [6])?
**A.** 2.4

**Q.** And the IC50 (K562 [7])?
**A.** 510 nM

**Q.** What about the “Ratio IC50” value (HL-60 [8]) of the same compound?
**A.** >20

**Q.** And the “Ratio IC50” value (K562 [9])?
**A.** 5.1

**Q.** What about the IC50 (HL-60 [10]) of the same compound?
**A.** 16 nM

**Q.** What about the “Ratio IC50” value (CCRF-CEM [11]) of the same compound?
**A.** 2.3

**Q.** What about the “Ratio IC50” value (HL-60 [12]) of the same compound?
**A.** >10
